Reference: publication PMC3555362 (Angewandte Chemie (International Ed. in English), 2011)
Square brackets hold non-standard residues; d marks the D form. Peptide text beside a SMILES is read from it. pT = C[C@@H](OP(=O)(O)O)[C@H](N)C(=O)O; pS = N[C@@H](COP(=O)(O)O)C(=O)O

Legend:
[1] = tested on: polo-box domain (PBD) of polo-like kinase 1 (Plk1), wild-type (His6-PBD345-603 WT); assay: fluorescence-based thermal stability; type: binding, human; conditions: for Thermal shift, Δ: difference between wild-type and Y417A/Y421A thermal shifts
In short: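 Fluorescence-based thermal stability screen of phosphorylated test peptides derived from PBIP1 and TCERG1, run in parallel on wild-type Plk1 polo-box domain and on the Y417A/Y421A double mutant. The mutant was designed to weaken binding at the hydrophobic pocket, so the wild-type-minus-mutant shift reports pocket involvement.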

[2] = target: polo-box domain (PBD) of Plk1, His6-PBD345-603 (Homo sapiens, UniProt P53350); assay: isothermal titration calorimetry; type: binding
Sequence of polo-box domain (PBD) of Plk1, His6-PBD345-603 (P53350 345-603): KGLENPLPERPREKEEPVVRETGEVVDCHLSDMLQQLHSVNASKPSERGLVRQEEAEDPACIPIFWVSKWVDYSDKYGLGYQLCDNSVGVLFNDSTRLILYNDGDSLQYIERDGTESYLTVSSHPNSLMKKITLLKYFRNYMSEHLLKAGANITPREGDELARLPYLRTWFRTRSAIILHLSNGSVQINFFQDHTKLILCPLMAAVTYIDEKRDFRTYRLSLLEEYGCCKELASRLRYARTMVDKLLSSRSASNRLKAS

[3] = tested on: PBD of human Plk1 (GPLGSPEF-PBD371-594); assay: X-ray crystal structure of peptide in complex with PBD; type: binding; conditions: crystal structures 3P36 (DPPLHSpTA), 3P37 (FDPPLHSpTA), 3Q1I (FMPPPMSpSM)

| Compound | Thermal shift, Δ [1] | Kd [2] | hydrophobic pocket binding in crystal structure (in words) [3] | difference in thermal shifts between wild-type and mutant protein (in words) ([1]; wild-type PBD versus Y417A/Y421A mutant) | affinity by ITC (in words) ([2]; ITC, 25 °C, compared with peptides without Phe71) |
| --- | --- | --- | --- | --- | --- |
| CC(=O)N[C@@H](C)C(=O)N[C@@H](CC(=O)O)C(=O)N1CCC[C@H]1C(=O)N1CCC[C@H]1C(=O)N[C@@H](CC(C)C)C(=O)N[C@@H](Cc1c[nH]cn1)C(=O)N[C@@H](CO)C(=O)N[C@H](C(=O)N[C@@H](C)C(N)=O)[C@@H](C)OP(=O)(O)O [ADPPLHSpTA] (Ac-ADPPLHS[pT]A-NH2) | −0.2 °C | 1320 nM |  |  |  |
| CC(=O)N[C@@H](CC(=O)O)C(=O)N1CCC[C@H]1C(=O)N1CCC[C@H]1C(=O)N[C@@H](CC(C)C)C(=O)N[C@@H](Cc1c[nH]cn1)C(=O)N[C@@H](CO)C(=O)N[C@H](C(=O)N[C@@H](C)C(N)=O)[C@@H](C)OP(=O)(O)O [DPPLHSpTA] (Ac-DPPLHS[pT]A-NH2) | −0.4 °C | 2140 nM |  |  |  |
| CSCC[C@H](NC(=O)[C@H](COP(=O)(O)O)NC(=O)[C@H](CO)NC(=O)[C@H](CCSC)NC(=O)[C@@H]1CCCN1C(=O)[C@@H]1CCCN1C(=O)[C@@H]1CCCN1C(=O)[C@H](CCSC)NC(=O)[C@H](Cc1ccccc1)NC(C)=O)C(N)=O [FMPPPMSpSM] (Ac-FMPPPMS[pS]M-NH2) | 0.0 °C | 515000 nM | lack of hydrophobic pocket binding |  |  |
| CC(=O)N[C@@H](Cc1ccccc1)C(=O)N[C@@H](CC(=O)O)C(=O)N1CCC[C@H]1C(=O)N1CCC[C@H]1C(=O)N[C@@H](CC(C)C)C(=O)N[C@@H](Cc1c[nH]cn1)C(=O)N[C@@H](CO)C(=O)N[C@H](C(=O)N[C@@H](C)C(N)=O)[C@@H](C)OP(=O)(O)O [FDPPLHSpTA] (Ac-FDPPLHS[pT]A-NH2) | 4.3 °C | 250 nM |  | significant difference in thermal shifts | increased affinity |
